# Test results: ChEMBL document CHEMBL1137430, “Incorporation of an intramolecular hydrogen-bonding motif in the side chain of 4-aminoquinolines enhances activity against drug-resistant P. falciparum” (J Med Chem, 2006)
# Tests used:
# [1] = test system: Plasmodium falciparum; experiment: Antimalarial activity against chloroquine-sensitive Plasmodium falciparum 3D7; assay type: functional, organism-based
# Procedure, shortened: (§1)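 P. falciparum blood-stage cultures at 37 °C under 5% CO2, 5% O2. Samples taken 72 h after drug addition, fixed in 2% paraformaldehyde about 1 h, then stained with 50 nM YOYO-1 in PBS for 24 h in the dark at 4 °C. Percent parasitized RBCs read by flow cytometry against no-drug cultures. Doses 0.1–200 nM in triplicate. IC50 from a variable-slope sigmoidal fit.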
# [2] = test system: Plasmodium falciparum; experiment: Antimalarial activity against multidrug-resistant Plasmodium falciparum W2; assay type: functional, organism-based; procedure, shortened: as §1
Structure (SMILES),IC50 [1] [nM],IC50 [2] [nM]
CCCN(CCCNc1ccnc2cc(C)ccc12)Cc1cc([N+](=O)[O-])ccc1O,38.8,126
CCCN(CCCCNc1ccnc2cc(Cl)ccc12)Cc1cc(O)ccc1O,2.2,8.9
CCCN(CCCCNc1ccnc2cc(Cl)ccc12)Cc1cc(F)ccc1OC,1.9,4.9
CCCN(CCCCNc1ccnc2cc(Cl)ccc12)Cc1cc(OC)ccc1O,6.8,27.5
CCCN(CCCNc1ccnc2cc(Cl)ccc12)Cc1ccccc1O,0.65,1.8
CCCN(CCCCNc1ccnc2cc(Cl)ccc12)Cc1cccs1,7.2,22
CCCN(CCCNc1ccnc2cc(Cl)ccc12)Cc1ccco1,12.2,33
CCCN(CCCCNc1ccnc2cc(Cl)ccc12)Cc1ccco1,3.1,4
CCCN(CCCCNc1ccnc2cc(Cl)ccc12)Cc1ccc(C)o1,7.4,30.2
CCCN(CCCNc1ccnc2cc(Cl)ccc12)Cc1cccs1,32.1,140
CCCN(CCCCNc1ccnc2cc(Cl)ccc12)Cc1cccc(OC)c1O,1,4.3
CCCN(CCCNc1ccnc2cc(Cl)ccc12)Cc1cccc(F)c1O,0.98,2.6
CCCN(CCCCNc1ccnc2cc(Cl)ccc12)Cc1c(F)cccc1OC,10,11.2
CCCN(CCCCNc1ccnc2cc(Cl)ccc12)Cc1cccc2c1OCO2,4.2,23
CCCN(CCCNc1ccnc2cc(Cl)ccc12)Cc1cc(F)ccc1OC,5.2,
CCCN(CCCCNc1ccnc2cc(Cl)ccc12)Cc1ccccc1O,7,20
CCCN(CCCCNc1ccnc2cc(Cl)ccc12)Cc1ccc(Cl)o1,4.3,6
CCCN(CCCNc1ccnc2cc(Cl)ccc12)Cc1cc(O)ccc1O,2.9,22.5
CCCN(CCCCNc1ccnc2cc(Cl)ccc12)Cc1cccc(F)c1O,1.4,4.6
CCCN(CCCCNc1ccnc2cc(Cl)ccc12)Cc1cc(OC(F)(F)F)ccc1O,2.4,5.9
